High-throughput results (PubChem)
HNF4A DNA FP: change in binding of human HNF4 alpha to DNA; activity change, % at 10 µM; 360,000 tested, 0.3% active; HNF4a-FITC DNA binding, fluorescence polarization, 1 h; in the data active means activity change above about 30%, passing the limit was not always enough
Rpn11 inh: inhibitors of human proteasome Rpn11; 360,000 tested, 0.59% active; calls only at 20 µM; human 26S proteasome, Ub4-pepOG fluorescence polarization; 20S core pre-blocked with epoxomicin;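 active means inhibition at 20 µM, scaled to each plate's controls, above about 33%, limit read from the data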
Target sequence (O00487 whole entry, looked up): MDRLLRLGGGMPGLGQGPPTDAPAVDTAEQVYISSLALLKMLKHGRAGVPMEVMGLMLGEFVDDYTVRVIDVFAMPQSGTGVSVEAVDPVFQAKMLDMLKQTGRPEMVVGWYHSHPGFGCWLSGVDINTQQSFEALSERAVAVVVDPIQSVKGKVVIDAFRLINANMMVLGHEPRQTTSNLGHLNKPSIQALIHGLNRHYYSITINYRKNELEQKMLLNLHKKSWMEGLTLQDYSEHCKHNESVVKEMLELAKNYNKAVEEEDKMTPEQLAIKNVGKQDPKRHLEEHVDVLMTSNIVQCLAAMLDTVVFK
IDE act: activators of human insulin-degrading enzyme in cells; activation, % at 5.96 µM; P14735; 340,000 tested, 0.073% active; HEK cells, FAbeta-B cleavage, fluorescence polarization; 0% vehicle, 100% cell-free pure enzyme wells;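 active means activation above the mean of all tested compounds plus 3 SD, set per screening campaign, cut at about 17% in these data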
IDE inh: inhibits human insulin-degrading enzyme in HEK cells; P14735; FAbetaB cleavage, fluorescence polarization; inhibition, % at 5.59 µM; 320,000 tested, 0.41% active; AID 434962;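 active means percent inhibition above the average of all tested compounds plus 3 SD, set per screening campaign, cut at about 16% in these data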;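 further: IDE supplied by intact live HEK cells; FP after avidin binding of uncleaved biotin substrate so inhibition keeps polarization high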
CSN deneddyl inh: inhibitors of human CSN-mediated cullin deneddylation; AID 651999; inhibition, % at 12.5 µM; Purified CSN, SCF-Nedd8-OG deneddylation, fluorescence polarization; 360,000 tested, 0.38% active;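 active means pattern-corrected inhibition above about 35%, with an unprinted fluorescence ratio check between 0.5 and 1.5, limit read from the data, passing the limit was not always enough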
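Assay system: Purified human Csn5 enzyme expressed in HEK293T cells | Amount: Enzyme 0.24 nM | Measured by: Fluorescence polarization readout | Medium: Tris/NaCl/DTT buffer, pH 7.5 | Compound dosing: One concentration, 12.5 µM, 0.25% DMSO | Times: 90 min incubation of compound, enzyme and substrate at room temperature | Control set: no-enzyme wells high, enzyme-with-substrate wells low | Read-out: % inhibition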
TPT1 inhibitor: blocks Candida albicans tRNA 2'-phosphotransferase. recombinant caTPT1, FP RNA substrate dephosphorylation. inhibition, % at 5 µM. 300,000 tested, 0.81% active;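 active means inhibition above the mean of all tested compounds plus 3 SD, set per screening campaign, cut at about 24% in these data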
TPT1 inh confirm: TPT1 (C. albicans) inhibition, confirmation. shares compounds with TPT1 inhibitor. recombinant caTPT1, fluorescence polarization, RNase T1 coupled. inhibition, % at 5 µM. 2,400 tested, 74% active. AID 2149;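 active means inhibition above the primary screen limit, the mean inhibition of all tested compounds plus 3 SD, cut at about 25% in these data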
RNase T1 counter: blocks Aspergillus oryzae RNase T1, a TPT1 counter-screen; shares compounds with TPT1 inhibitor; RNase T1 cleavage, fluorescence polarization, 1536-well; inhibition, % at 5 µM; 2,400 tested, 83% active; AID 2153;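 active means inhibition above the solvent-only control well mean plus 3 SD, limit set per screening run, cut at about 23% in these data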;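 further: inhibitors block cleavage so intact labeled substrate keeps polarization high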
Target sequence (P00651 whole entry, looked up): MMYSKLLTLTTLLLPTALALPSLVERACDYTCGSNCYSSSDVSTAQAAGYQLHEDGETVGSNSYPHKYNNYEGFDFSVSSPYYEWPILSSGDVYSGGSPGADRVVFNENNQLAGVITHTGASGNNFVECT
Numbers stand for hits; – = inactive; · = no result shown; + = active, no number; ! = not confirmed by another sample. Sampled rows, rich in hits. Any-hit rate of the full collection: about 1.7%.

SMILES	HNF4A DNA FP	Rpn11 inh	IDE act	IDE inh	CSN deneddyl inh	TPT1 inhibitor	TPT1 inh confirm	RNase T1 counter
Cc1cccc(N2C(=O)NC(=O)/C(=C\c3cnc(-c4ccccc4)nc3)C2=O)c1	–	–	–	–	–	–	·	·
CN1CCN(c2ccc([N+](=O)[O-])c(N)c2)CC1	–	–	–	–	–	–	·	·
O=P(NS(=O)(=O)c1ccccc1)(Oc1ccccc1)Oc1ccccc1	–	–	–	–	–	–	·	·
O=C1NC(=O)N(Cc2ccco2)C(=O)/C1=C/c1ccc(-c2cccc([N+](=O)[O-])c2)o1	–	–	–	–	–	–	·	·
CCCCn1c(=O)c(C=Nc2cccnc2Cl)c(O)n(CCCCl)c1=O	–	–	–	–	–	29.9	–	–
CCOC(=O)CNC(=S)N1CC2C[C@@H](C1)Cn1c2cccc1=O	–	–	–	–	–	–	·	·
CCOC(=O)c1c(/N=C/c2c(O)n(-c3cccc(C)c3)c(=O)[nH]c2=O)sc2c1CCCC2	–	–	–	–	–	–	·	·
COc1ccc(CN(CCc2c[nH]c3ccccc23)Cc2ccc(OC)cc2)cc1	–	–	–	·	–	·	·	·
CCCCN=Cc1c(O)n(-c2c(C)cc(C)cc2C)c(=O)[nH]c1=O	–	–	–	–	–	32.6	33.6	45.0
Cc1ccc(N2C(=O)/C(=C/c3ccc(CN(CCC#N)S(C)(=O)=O)o3)C(=O)NC2=S)cc1	–	–	–	–	47.5	36.1	25.6	37.0
CCc1nnc(NS(=O)(=O)c2ccc(N=Cc3c(O)n(-c4ccc(Cl)cc4)c(=O)[nH]c3=O)cc2)s1	–	–	49.5	–	–	40.3	–	–
COc1cc(/C=C2/C(=O)NC(=O)N(c3ccccc3)C2=O)ccc1O	–	–	–	–	–	–	·	·
O=C1NC(=O)N(CCc2ccc(F)cc2)C(=O)/C1=C/c1cccs1	–	–	–	–	–	–	·	·
N#Cc1ccc(NC(=O)CN2CCN(C(=O)c3cccs3)CC2)cc1Cl	–	–	–	·	–	·	·	·
CN1C(=O)N(C)C(=O)C2(Cc3cc(NC(=O)c4ccc(F)cc4)ccc3N3CCCC32)C1=O (configuration not stated)	–	–	–	–	–	30.3	–	36.8
COC(=O)C1=C(c2ccc(F)cc2OCc2ccccc2)C[C@@H]2CC[C@H]1N2C(=O)NC1CCCCC1	–	–	–	–	–	·	·	·
O=C1NC(=O)C(=Cc2ccc(N3CCOCC3)o2)C(=O)N1	–	·	–	–	–	180.1	146.1	144.1
CN1CCC2(CC1)C(C#N)=C(N)NC(S)=C2C#N	–	·	–	–	–	50.5!	–	28.0
CC[C@H]1CN2CCC1C[C@H]2[C@H](O)c1ccnc2ccc(OC)cc12 (some centres not stated)	–	·	–	–	–	–	·	·
Cc1ccc(N2C(=O)NC(=O)/C(=C/c3cnc(-c4ccccc4)nc3)C2=O)cc1C	–	–	–	–	–	24.6	–	–
CCOc1ccc(-n2c(O)c(C=Nc3ccc(N(CC)CC)cc3)c(=O)[nH]c2=O)cc1	–	–	–	–	–	30.9	41.9	55.6
CCN(CC)c1ccc(N=Cc2c(O)n(-c3ccccc3C)c(=O)[nH]c2=O)cc1	–	+	–	–	–	68.8	72.3	83.8
CCCCCCn1c(O)c(C=NCCCn2ccnc2)c(=O)[nH]c1=O	67.1	·	–	–	53.0	133.5	72.9	89.0
Cc1ccc(/C=C2/C(=O)NC(=O)N(CCc3ccc(F)cc3)C2=O)o1	–	–	–	–	–	27.4	–	–
CCOC(=O)c1sc(/N=C/c2c(O)n(-c3ccccc3)c(=O)[nH]c2=O)c(C#N)c1C	–	–	–	–	–	31.7	–	–
SMILES	HNF4A DNA FP	Rpn11 inh	IDE act	IDE inh	CSN deneddyl inh	TPT1 inhibitor	TPT1 inh confirm	RNase T1 counter
O=C(O)C(Cl)(Cl)Cl	–	–	·	–	–	–	·	·
Cc1ccccc1-n1c(O)c(C=Nc2ccc3c(c2)OCO3)c(=O)[nH]c1=O	–	–	–	–	–	–	·	·
Cc1ccc(N2C(=O)NC(=O)/C(=C\c3ccsc3)C2=O)cc1C	·	·	·	–	·	27.6	52.2	65.6
CC(C)c1ccc(N2C(=O)NC(=O)/C(=C\C=C\c3ccco3)C2=O)cc1	·	·	·	–	·	130.4	109.9	105.9
CCN(CC)c1ccc(N=Cc2c(O)n(Cc3ccccc3)c(=O)[nH]c2=O)cc1	–	–	–	–	–	–	·	·
COc1ccc([N+](=O)[O-])cc1N=Cc1c(O)n(CCc2ccccc2)c(=O)n(C(C)C)c1=O	–	–	–	–	–	37.9	–	–
O=C(c1ccccc1F)c1cn(CC(=O)N2CCCCC2)c2ccccc12	–	–	–	–	–	–	·	·
Cc1ccc(-n2c(C)nc3ccccc3c2=O)cc1C	–	–	–	–	–	–	·	·
O=C1NC(=O)N(c2ccccc2)C(=O)/C1=C/c1ccoc1	–	–	–	–	44.4	112.7	60.4	74.2
CCN(CC)c1ccc(N=Cc2c(O)n(-c3ccccc3)c(=O)[nH]c2=O)cc1	–	–	–	–	–	39.4	59.3	71.2
CC(C)n1c(=O)c(C=Nc2ccc(Cl)cc2)c(O)n(Cc2ccco2)c1=O	·	·	·	–	·	–	·	·
Cc1ccc(/C=C2\C(=O)NC(=S)N(c3ccc(F)cc3)C2=O)s1	–	–	–	–	–	–	·	·
CCN(CC)C(=O)c1ccc(NC(=O)c2cccc(S(=O)(=O)N3CCN(C)CC3)c2)cc1	–	–	–	–	–	–	·	·
COc1ccc(N2C(=O)/C(=C/c3ccc(N(C)C)o3)C(=O)NC2=S)cc1	–	·	–	–	–	133.9	142.5	137.9
CCOC(=O)[C@]1(C#N)[C@@H]2C=CC(C(N)=O)=CN2[C@@H](C(N)=O)[C@@H]1c1ccc(F)cc1	–	–	–	–	–	–	·	·
NC(Cc1ccccc1)c1nc2ccccc2[nH]1 (configuration not stated)	–	–	–	–	–	–	·	·
CC(=O)c1c(O)n(-c2cccc(Cl)c2)c(=O)[nH]c1=O (tested in a mixture with another compound)	–	–	–	–	–	28.4	33.8	42.7
Cc1ccc(C2(O)CCN3CCCCC32)cc1 (configuration not stated)	–	–	–	–	–	–	·	·
CCOc1ccc(NC(=O)C2C3c4ccccc4C(c4ccccc43)C2C(=O)O)cc1 (configuration not stated)	–	–	–	–	–	–	·	·
C=CCN1C(=O)/C(=C/c2ccc(N3CCOCC3)o2)C(=O)NC1=S	80.3	·	–	–	102.8	121.3	142.8	136.8
Cc1ccc(S(=O)(=O)NP(=O)(Oc2ccccc2)Oc2ccccc2)cc1	–	–	–	–	–	24.4	–	–
